Data: ChEMBL document CHEMBL1136360, “2,5-disubstituted 3,4-dihydro-2H-benzo[b][1,4]thiazepines as potent and selective V2 arginine vasopressin receptor antagonists” (Bioorg Med Chem Lett, 2003)

Assays:
Rattus norvegicus [1] = assay: Effect on urine volume at a dose of 100 mg/kg in hydrated 10 male rats was determined
Vasopressin V1a receptor [2] = biological target: T1, Vasopressin V1a receptor (Homo sapiens, UniProt P37288); assay: Inhibition of vasopressin induced calcium […] in human V1a receptor expressing cells; assay type: functional
T1 sequence (P37288 whole entry): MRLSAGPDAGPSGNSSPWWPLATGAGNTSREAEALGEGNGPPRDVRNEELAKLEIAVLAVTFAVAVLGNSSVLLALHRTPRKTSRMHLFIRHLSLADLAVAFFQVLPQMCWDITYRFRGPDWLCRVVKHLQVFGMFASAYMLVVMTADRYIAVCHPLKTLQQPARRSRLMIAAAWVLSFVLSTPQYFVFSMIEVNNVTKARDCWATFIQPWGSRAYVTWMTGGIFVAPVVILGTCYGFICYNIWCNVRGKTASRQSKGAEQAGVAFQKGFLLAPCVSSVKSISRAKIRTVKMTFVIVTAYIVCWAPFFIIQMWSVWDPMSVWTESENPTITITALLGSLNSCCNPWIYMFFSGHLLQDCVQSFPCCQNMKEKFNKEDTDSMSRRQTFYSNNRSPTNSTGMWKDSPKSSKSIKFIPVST
Summary of the method: (§1)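 Functional antagonism in cells expressing the human receptor. For V2, inhibition of vasopressin-induced cAMP accumulation. For V1a, inhibition of vasopressin-induced calcium mobilization.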

Rattus norvegicus [3] = assay: Effect on urine volume at a dose of 3 mg/kg in hydrated 10 male rats was determined; assay type: functional
Summary of the method: (§2)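 Conscious, hydrated male Sprague–Dawley rats dosed orally with test compound in 0.5% hydroxypropyl-methylcellulose vehicle, or with vehicle alone (3–100 mg/kg). Urine collected over 4 h. Urine volume (mL) and osmolality (mOsmol/Kg) reported as mean with error, about 10 animals per group. Significance judged at p<0.05 versus vehicle.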

Rattus norvegicus [4] = assay: Effect on urine volume at a dose of 10 mg/kg in hydrated 10 male rats was determined; assay type: functional
Summary of the method: as §2

Rattus norvegicus [5] = assay: Effect on urine osmolality at a dose of 3 mg/kg in hydrated 10 male rats was determined; assay type: functional
Summary of the method: as §2

Rattus norvegicus [6] = assay: Effect on urine osmolality at a dose of 30 mg/kg in hydrated 10 male rats was determined; assay type: functional
Summary of the method: as §2

Vasopressin V2 receptor [7] = biological target: T2, Vasopressin V2 receptor (Homo sapiens, UniProt P30518); assay: Ability to displace [3H]arginine vasopressin in cloned human V2 receptor
T2 sequence (P30518 whole entry): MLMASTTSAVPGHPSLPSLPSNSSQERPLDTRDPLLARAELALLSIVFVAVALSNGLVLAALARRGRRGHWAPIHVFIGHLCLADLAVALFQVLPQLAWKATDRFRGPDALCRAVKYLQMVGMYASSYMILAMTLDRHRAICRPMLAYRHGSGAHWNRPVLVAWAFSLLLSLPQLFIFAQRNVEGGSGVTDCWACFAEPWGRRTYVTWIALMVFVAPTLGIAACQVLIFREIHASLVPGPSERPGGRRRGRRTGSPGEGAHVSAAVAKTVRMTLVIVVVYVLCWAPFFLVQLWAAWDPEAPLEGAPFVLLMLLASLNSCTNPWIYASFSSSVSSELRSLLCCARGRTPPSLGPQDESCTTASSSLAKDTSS
Summary of the method: (§3)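 Radioligand displacement of 3H-arginine vasopressin from cloned human V1a or V2 receptors. Single-concentration lines are read as percent inhibition at […].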

Rattus norvegicus [8] = assay: Effect on urine osmolality at a dose of 10 mg/kg in hydrated 10 male rats was determined; assay type: functional
Summary of the method: as §2

Rattus norvegicus [9] = assay: Effect on urine osmolality at a dose of 100 mg/kg in hydrated 10 male rats was determined; assay type: functional
Summary of the method: as §2

Vasopressin V2 receptor [10] = biological target: T2, Vasopressin V2 receptor; assay: Inhibition of vasopressin induced cAMP accumulation in human V2 receptor expressing cells; assay type: functional
Summary of the method: as §1

Rattus norvegicus [11] = assay: Effect on urine volume at a dose of 30 mg/kg in hydrated 10 male rats was determined; assay type: functional
Summary of the method: as §2

Vasopressin V1a receptor [12] = biological target: T1, Vasopressin V1a receptor; assay: Ability to displace [3H]arginine vasopressin in cloned human V1a receptor
Summary of the method: as §3

| SMILES | IC50 (Vasopressin V1a receptor [2]) [nM] | IC50 (Vasopressin V2 receptor [7]) [nM] | IC50 (Vasopressin V2 receptor [10]) [nM] | IC50 (Vasopressin V1a receptor [12]) [nM] | further results |
| --- | --- | --- | --- | --- | --- |
| O=C(O)C[C@@H]1CCN(C(=O)c2ccc(NC(=O)c3ccccc3-c3ccccc3)cc2)c2ccccc2S1 | 1760 | 8 | 30 | 1140 | Urine volume (Rattus norvegicus [1]): 13.8 mL; Urine volume (Rattus norvegicus [3]): 2.2 mL; Urine volume (Rattus norvegicus [4]): 7.3 mL; Urine osmolality (Rattus norvegicus [5]): 529 mOsmol kg-1; Urine osmolality (Rattus norvegicus [6]): 161 mOsmol kg-1; Urine osmolality (Rattus norvegicus [8]): 299 mOsmol kg-1; Urine osmolality (Rattus norvegicus [9]): 177 mOsmol kg-1; Urine volume (Rattus norvegicus [11]): 15.7 mL |
| O=C(Nc1ccc(C(=O)N2CCC(CCO)Sc3ccccc32)cc1)c1ccccc1-c1ccccc1 (centres undefined) | 150 | 8 | 100 | 97 | – |
| O=C(O)CC[C@H]1CCN(C(=O)c2ccc(NC(=O)c3ccccc3-c3ccccc3)cc2)c2ccccc2S1 | 2010 | 15 | 30 | 140 | – |
| O=C(O)CC1CCN(C(=O)c2ccc(NC(=O)c3ccccc3-c3ccccc3)cc2)c2ccccc2S1 (centres undefined) | 740 | 7 | 40 | 729 | – |
| O=C(Nc1ccc(C(=O)N2CCC(CCS(=O)(=O)O)Sc3ccccc32)cc1)c1ccccc1-c1ccccc1 (centres undefined) | – | – | – | 1150 | – |
| O=C(O)CC[C@@H]1CCN(C(=O)c2ccc(NC(=O)c3ccccc3-c3ccccc3)cc2)c2ccccc2S1 | 4630 | 16 | 40 | 314 | – |
| CN(C)CC1CCN(C(=O)c2ccc(NC(=O)c3ccccc3-c3ccccc3)cc2)c2ccccc2S1 (centres undefined) | – | 430 | – | 1200 | – |
| O=C(Nc1ccc(C(=O)N2CCC(CCF)Sc3ccccc32)cc1)c1ccccc1-c1ccccc1 (centres undefined) | – | 85 | – | 180 | – |
| O=C(Nc1ccc(C(=O)N2CCC(CC(F)F)Sc3ccccc32)cc1)c1ccccc1-c1ccccc1 (centres undefined) | – | 100 | – | 160 | – |
| O=C(O)C[C@H]1CCN(C(=O)c2ccc(NC(=O)c3ccccc3-c3ccccc3)cc2)c2ccccc2S1 | 2130 | 7 | 36 | 440 | – |
